From ChEMBL document CHEMBL5724801, “EUbOPEN Chemogenomics Library - Multiplex” (2024)
Values joined by “and” are separate entries in the source; they are usually repeats but may differ in a detail not shown here. Equal entries are not always repeated.

System: Fibroblast
Experiment: Multiplex assay against human fibroblast
Type: toxicity, cell-based
Procedure, shortened: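 Per cents of healthy-nucleus cells form the tubulin, mitochondrial-mass and membrane-permeability phenotype values. Live cells were stained at seeding with Hoechst33342, BioTracker Green Microtubule Cytoskeleton Dye, MitoTracker Red and Annexin V Alexa Fluor 680. After compound addition they were imaged on a CQ1 microscope at 37°C and 5% CO2, and CellPathfinder machine-learning gating split them into Hoechst high-intensity objects or normal cells, normal cells into healthy, pyknosed or fragmented nuclei, and pyknosed cells into mitotic or apoptotic.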

[1] = 12 h, 1 µM, compound concentration 1 uM
[2] = 12 h, 10 µM, compound concentration 10 uM
[3] = 24 h, 1 µM, compound concentration 1 uM
[4] = 24 h, 10 µM, compound concentration 10 uM
[5] = 48 h, 1 µM, compound concentration 1 uM
[6] = 48 h, 10 µM, compound concentration 10 uM

## Cc1ccc(F)cc1C(=O)Nc1ccc(C(=O)N2Cc3cccn3Cc3ccccc32)c(Cl)c1 [LIXIVAPTAN]
[1]
  Population Apoptotic (%): 40% and 50%
  Population Fragmented Nuclei (%): 11% and 30%
  Population Healthy Nuclei (%): 73% and 47%
  Population Hoechst High Intensity Objects (%): 5% and 3%
  Population Membrane Permeable-Phenotype (%): 0% and 1%
  Population Mitochondria Different-Phenotype (%): 3% and 9%
  Population Mitotic Cells (%): 59% and 50%
  Population Normal (%): 94% and 96%
  Population Pyknosed Nuclei (%): 15% and 21%
  Population Tubulin-Different-Phenotype (%): 28% and 38%
  Total Cell Count: 186 and 117
[2]
  Population Apoptotic (%): 34% and 31%
  Population Fragmented Nuclei (%): 18% and 27%
  Population Healthy Nuclei (%): 58% and 46%
  Population Hoechst High Intensity Objects (%): 0% and 5%
  Population Membrane Permeable-Phenotype (%): 2% and 6%
  Population Mitochondria Different-Phenotype (%): 5% and 10%
  Population Mitotic Cells (%): 65% and 68%
  Population Normal (%): 99% and 94%
  Population Pyknosed Nuclei (%): 23% and 25%
  Population Tubulin-Different-Phenotype (%): 62% and 72%
  Total Cell Count: 137 and 179
[3]
  Population Apoptotic (%): 50% and 32%
  Population Fragmented Nuclei (%): 12% and 33%
  Population Healthy Nuclei (%): 73% and 43%
  Population Hoechst High Intensity Objects (%): 1% and 3%
  Population Membrane Permeable-Phenotype (%): 1% and 5%
  Population Mitochondria Different-Phenotype (%): 0% and 5%
  Population Mitotic Cells (%): 50% and 67%
  Population Normal (%): 98% and 96%
  Population Pyknosed Nuclei (%): 14% and 23%
  Population Tubulin-Different-Phenotype (%): 33% and 52%
  Total Cell Count: 172 and 126
[4]
  Population Apoptotic (%): 25% and 51%
  Population Fragmented Nuclei (%): 19% and 26%
  Population Healthy Nuclei (%): 63% and 51%
  Population Hoechst High Intensity Objects (%): 0% and 5%
  Population Membrane Permeable-Phenotype (%): 2% and 11%
  Population Mitochondria Different-Phenotype (%): 8% and 12%
  Population Mitotic Cells (%): 75% and 48%
  Population Normal (%): 99% and 94%
  Population Pyknosed Nuclei (%): 17% and 22%
  Population Tubulin-Different-Phenotype (%): 63% and 82%
  Total Cell Count: 142 and 174
[5]
  Population Apoptotic (%): 63% and 50%
  Population Fragmented Nuclei (%): 18% and 37%
  Population Healthy Nuclei (%): 68% and 40%
  Population Hoechst High Intensity Objects (%): 8% and 0%
  Population Membrane Permeable-Phenotype (%): 0% and 4%
  Population Mitochondria Different-Phenotype (%): 3% and 11%
  Population Mitotic Cells (%): 36% and 50%
  Population Normal (%): 91% and 99%
  Population Pyknosed Nuclei (%): 13% and 21%
  Population Tubulin-Different-Phenotype (%): 28% and 53%
  Total Cell Count: 181 and 111
[6]
  Population Apoptotic (%): 70% and 73%
  Population Fragmented Nuclei (%): 25% and 36%
  Population Healthy Nuclei (%): 62% and 51%
  Population Hoechst High Intensity Objects (%): 2% and 5%
  Population Membrane Permeable-Phenotype (%): 0% and 6%
  Population Mitochondria Different-Phenotype (%): 13%
  Population Mitotic Cells (%): 29% and 26%
  Population Normal (%): 97% and 94%
  Population Pyknosed Nuclei (%): 11%
  Population Tubulin-Different-Phenotype (%): 69% and 78%
  Total Cell Count: 149 and 170

## CC(=O)NCCc1c(Cc2ccccc2)[nH]c2ccccc12 [LUZINDOLE]
[1]
  Population Apoptotic (%): 41% and 40%
  Population Fragmented Nuclei (%): 15% and 25%
  Population Healthy Nuclei (%): 65% and 39%
  Population Hoechst High Intensity Objects (%): 1% and 4%
  Population Membrane Permeable-Phenotype (%): 2% and 9%
  Population Mitochondria Different-Phenotype (%): 7% and 11%
  Population Mitotic Cells (%): 58% and 59%
  Population Normal (%): 98% and 95%
  Population Pyknosed Nuclei (%): 18% and 34%
  Population Tubulin-Different-Phenotype (%): 30% and 50%
  Total Cell Count: 129 and 134
[2]
  Population Apoptotic (%): 19% and 21%
  Population Fragmented Nuclei (%): 15% and 26%
  Population Healthy Nuclei (%): 69% and 59%
  Population Hoechst High Intensity Objects (%): 2%
  Population Mitochondria Different-Phenotype (%): 7% and 4%
  Population Mitotic Cells (%): 80% and 78%
  Population Normal (%): 97%
  Population Pyknosed Nuclei (%): 15% and 13%
  Population Tubulin-Different-Phenotype (%): 42% and 32%
  Total Cell Count: 140 and 105
[3]
  Population Apoptotic (%): 54% and 45%
  Population Fragmented Nuclei (%): 21% and 25%
  Population Healthy Nuclei (%): 61% and 47%
  Population Hoechst High Intensity Objects (%): 0% and 5%
  Population Membrane Permeable-Phenotype (%): 0% and 8%
  Population Mitochondria Different-Phenotype (%): 3% and 8%
  Population Mitotic Cells (%): 45% and 54%
  Population Normal (%): 99% and 94%
  Population Pyknosed Nuclei (%): 16% and 26%
  Total Cell Count: 134 and 137
[4]
  Population Apoptotic (%): 47% and 23%
  Population Fragmented Nuclei (%): 15% and 27%
  Population Healthy Nuclei (%): 67% and 59%
  Population Hoechst High Intensity Objects (%): 2% and 3%
  Population Membrane Permeable-Phenotype (%): 1% and 5%
  Population Mitochondria Different-Phenotype (%): 5% and 3%
  Population Mitotic Cells (%): 52% and 76%
  Population Normal (%): 97% and 96%
  Population Pyknosed Nuclei (%): 17% and 12%
  Population Tubulin-Different-Phenotype (%): 29% and 33%
  Total Cell Count: 138 and 105
[5]
  Population Apoptotic (%): 75% and 39%
  Population Fragmented Nuclei (%): 15% and 27%
  Population Healthy Nuclei (%): 72% and 55%
  Population Hoechst High Intensity Objects (%): 5% and 8%
  Population Membrane Permeable-Phenotype (%): 2% and 9%
  Population Mitochondria Different-Phenotype (%): 3% and 5%
  Population Mitotic Cells (%): 25% and 60%
  Population Normal (%): 94% and 91%
  Population Pyknosed Nuclei (%): 12% and 16%
  Population Tubulin-Different-Phenotype (%): 24% and 46%
  Total Cell Count: 134 and 149
[6]
  Population Apoptotic (%): 80% and 54%
  Population Fragmented Nuclei (%): 19% and 34%
  Population Healthy Nuclei (%): 70% and 54%
  Population Hoechst High Intensity Objects (%): 3% and 4%
  Population Membrane Permeable-Phenotype (%): 0% and 3%
  Population Mitochondria Different-Phenotype (%): 3%
  Population Mitotic Cells (%): 20% and 45%
  Population Normal (%): 96% and 95%
  Population Pyknosed Nuclei (%): 10%
  Population Tubulin-Different-Phenotype (%): 34% and 50%
  Total Cell Count: 147 and 111

## N[C@@]1(C(=O)O)CO[C@H]2[C@H](C(=O)O)[C@H]21 [LY-379268]
[1]
  Population Apoptotic (%): 22% and 44%
  Population Fragmented Nuclei (%): 17% and 33%
  Population Healthy Nuclei (%): 70% and 43%
  Population Hoechst High Intensity Objects (%): 1% and 10%
  Population Membrane Permeable-Phenotype (%): 0% and 5%
  Population Mitochondria Different-Phenotype (%): 2% and 1%
  Population Mitotic Cells (%): 77% and 55%
  Population Normal (%): 98% and 89%
  Population Pyknosed Nuclei (%): 11% and 22%
  Population Tubulin-Different-Phenotype (%): 25% and 45%
  Total Cell Count: 156 and 145
[2]
  Population Apoptotic (%): 29% and 21%
  Population Fragmented Nuclei (%): 15%
  Population Healthy Nuclei (%): 69% and 51%
  Population Hoechst High Intensity Objects (%): 3%
  Population Membrane Permeable-Phenotype (%): 0% and 4%
  Population Mitochondria Different-Phenotype (%): 3% and 1%
  Population Mitotic Cells (%): 70% and 78%
  Population Normal (%): 96%
  Population Pyknosed Nuclei (%): 14% and 33%
  Population Tubulin-Different-Phenotype (%): 19% and 47%
  Total Cell Count: 187 and 128
[3]
  Population Apoptotic (%): 36% and 47%
  Population Fragmented Nuclei (%): 16% and 40%
  Population Healthy Nuclei (%): 70% and 41%
  Population Hoechst High Intensity Objects (%): 0% and 10%
  Population Membrane Permeable-Phenotype (%): 0% and 4%
  Population Mitochondria Different-Phenotype (%): 5% and 10%
  Population Mitotic Cells (%): 63% and 52%
  Population Normal (%): 99% and 89%
  Population Pyknosed Nuclei (%): 12% and 18%
  Population Tubulin-Different-Phenotype (%): 23% and 60%
  Total Cell Count: 152 and 125
[4]
  Population Apoptotic (%): 66% and 22%
  Population Fragmented Nuclei (%): 14% and 17%
  Population Healthy Nuclei (%): 75% and 53%
  Population Hoechst High Intensity Objects (%): 5% and 6%
  Population Membrane Permeable-Phenotype (%): 0% and 2%
  Population Mitochondria Different-Phenotype (%): 3% and 0%
  Population Mitotic Cells (%): 33% and 77%
  Population Normal (%): 94% and 93%
  Population Pyknosed Nuclei (%): 10% and 28%
  Population Tubulin-Different-Phenotype (%): 19% and 44%
  Total Cell Count: 189 and 133
[5]
  Population Apoptotic (%): 76% and 50%
  Population Fragmented Nuclei (%): 22% and 33%
  Population Healthy Nuclei (%): 68% and 55%
  Population Hoechst High Intensity Objects (%): 3% and 11%
  Population Membrane Permeable-Phenotype (%): 0% and 4%
  Population Mitochondria Different-Phenotype (%): 5% and 7%
  Population Mitotic Cells (%): 23% and 50%
  Population Normal (%): 96% and 88%
  Population Pyknosed Nuclei (%): 8% and 11%
  Population Tubulin-Different-Phenotype (%): 26% and 59%
  Total Cell Count: 156 and 136
[6]
  Population Apoptotic (%): 62% and 42%
  Population Fragmented Nuclei (%): 14% and 27%
  Population Healthy Nuclei (%): 72% and 56%
  Population Hoechst High Intensity Objects (%): 1% and 7%
  Population Membrane Permeable-Phenotype (%): 0% and 10%
  Population Mitochondria Different-Phenotype (%): 0% and 5%
  Population Mitotic Cells (%): 37% and 57%
  Population Normal (%): 98% and 92%
  Population Pyknosed Nuclei (%): 13% and 16%
  Population Tubulin-Different-Phenotype (%): 19% and 47%
  Total Cell Count: 179 and 140
